Experimental data as given in ChEMBL document CHEMBL3616458, “Synthesis of chiral ND-322, ND-364 and ND-364 derivatives as selective inhibitors of human gelatinase” (Bioorg Med Chem, 2015).
The source made the active and inactive calls. The calls are words filed in the database; no cut-off is given here.

Tests used:
[1] = molecular target: Histone deacetylase (HDAC1 and HDAC2) (Homo sapiens) (UniProt Q13547+Q92769); experiment: Inhibition of HDAC1/2 in human HeLa cells using Boc-Lys (acetyl)-AMC as substrate at 10 uM incubated for 2 hrs prior to substrate addition measured after 30 mins by fluorescence assay relative to control; assay type: cell-based
Chain of Histone deacetylase (HDAC1 and HDAC2) (Homo sapiens) (Q13547 whole entry, looked up): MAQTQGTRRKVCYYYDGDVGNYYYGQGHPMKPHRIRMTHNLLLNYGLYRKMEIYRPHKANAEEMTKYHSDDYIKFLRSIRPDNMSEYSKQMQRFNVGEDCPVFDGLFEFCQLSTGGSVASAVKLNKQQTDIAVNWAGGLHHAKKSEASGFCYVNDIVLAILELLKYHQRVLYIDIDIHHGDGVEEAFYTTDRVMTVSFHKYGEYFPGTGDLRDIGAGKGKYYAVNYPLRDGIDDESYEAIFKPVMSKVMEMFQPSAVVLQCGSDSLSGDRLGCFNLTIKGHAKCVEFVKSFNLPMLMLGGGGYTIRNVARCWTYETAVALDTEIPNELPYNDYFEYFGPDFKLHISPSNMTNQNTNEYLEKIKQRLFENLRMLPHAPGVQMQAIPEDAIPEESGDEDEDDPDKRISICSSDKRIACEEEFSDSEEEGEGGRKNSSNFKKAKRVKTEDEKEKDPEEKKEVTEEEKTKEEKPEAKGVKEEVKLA
Chain of Histone deacetylase (HDAC1 and HDAC2) (Homo sapiens) (Q92769 whole entry, looked up): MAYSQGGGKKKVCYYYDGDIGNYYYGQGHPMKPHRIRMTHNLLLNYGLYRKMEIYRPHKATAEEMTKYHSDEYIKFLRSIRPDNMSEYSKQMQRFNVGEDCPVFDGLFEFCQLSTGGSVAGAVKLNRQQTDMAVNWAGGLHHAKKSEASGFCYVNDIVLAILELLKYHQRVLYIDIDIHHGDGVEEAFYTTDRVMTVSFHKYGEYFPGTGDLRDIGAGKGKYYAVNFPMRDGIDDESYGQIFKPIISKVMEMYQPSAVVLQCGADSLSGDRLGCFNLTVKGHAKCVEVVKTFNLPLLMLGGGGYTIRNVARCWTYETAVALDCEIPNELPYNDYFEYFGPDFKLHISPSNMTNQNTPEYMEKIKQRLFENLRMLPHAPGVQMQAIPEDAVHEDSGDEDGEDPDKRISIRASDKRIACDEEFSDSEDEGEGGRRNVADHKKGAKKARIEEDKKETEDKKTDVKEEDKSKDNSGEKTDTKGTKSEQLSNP
Outline: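 HeLa nuclear extract (mainly HDAC1 and HDAC2) as enzyme source in 15 mM Tris–HCl pH 8.0 at 37 °C. Enzyme added to compound solutions, then Boc-Lys(acetyl)-AMC substrate and a further 30 min incubation. Developer containing trypsin and TSA added; fluorescence read 20 min later at 390/460 nm. Single-concentration % inhibition, mean of three experiments.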

[2] = molecular target: T1, Aminopeptidase N (Sus scrofa) (UniProt P15145); experiment: Inhibition of porcine kidney microsomal APN using L-Leu-para-nitroanilide as substrate at 10 uM incubated for 2 hrs prior to substrate addition measured after 30 mins by plate reader analysis relative to control
T1 sequence (whole entry): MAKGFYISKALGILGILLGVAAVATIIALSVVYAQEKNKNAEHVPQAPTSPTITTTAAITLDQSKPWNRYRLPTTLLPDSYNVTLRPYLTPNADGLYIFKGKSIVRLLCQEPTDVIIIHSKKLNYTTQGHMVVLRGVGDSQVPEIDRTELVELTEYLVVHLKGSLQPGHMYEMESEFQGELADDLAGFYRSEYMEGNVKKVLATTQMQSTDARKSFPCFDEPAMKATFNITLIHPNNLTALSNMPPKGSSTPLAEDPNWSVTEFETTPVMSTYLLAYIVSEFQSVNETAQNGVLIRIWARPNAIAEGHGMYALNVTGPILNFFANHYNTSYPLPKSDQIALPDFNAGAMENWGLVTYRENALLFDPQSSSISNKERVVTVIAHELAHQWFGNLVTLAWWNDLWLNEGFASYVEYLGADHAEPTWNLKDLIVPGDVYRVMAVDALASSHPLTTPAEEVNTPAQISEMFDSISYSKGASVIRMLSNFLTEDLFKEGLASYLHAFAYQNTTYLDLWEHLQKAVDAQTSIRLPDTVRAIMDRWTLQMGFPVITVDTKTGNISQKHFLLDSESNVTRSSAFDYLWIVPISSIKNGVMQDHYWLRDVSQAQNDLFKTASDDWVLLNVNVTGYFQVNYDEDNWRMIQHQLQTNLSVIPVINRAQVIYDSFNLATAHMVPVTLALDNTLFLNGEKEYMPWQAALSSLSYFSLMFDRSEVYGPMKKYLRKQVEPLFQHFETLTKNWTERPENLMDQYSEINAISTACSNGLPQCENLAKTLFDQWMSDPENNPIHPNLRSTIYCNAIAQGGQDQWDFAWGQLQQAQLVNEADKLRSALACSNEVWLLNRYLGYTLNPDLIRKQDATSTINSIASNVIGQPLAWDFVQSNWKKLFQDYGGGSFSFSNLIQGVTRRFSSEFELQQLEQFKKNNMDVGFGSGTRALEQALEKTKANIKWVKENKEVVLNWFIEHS
Outline: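 Porcine kidney microsomal aminopeptidase and inhibitors in 50 mM PBS pH 7.2, preincubated 2 h at 37 °C. L-Leu-p-nitroanilide substrate then added and incubated 30 min at 37 °C. Hydrolysis followed as absorbance change at 405 nm. Single-concentration % inhibition, mean of three experiments.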

[3] = molecular target: T2, Matrix metalloproteinase-9 (Homo sapiens, UniProt P14780); experiment: Inhibition of human full length MMP9 using Mca-Pro-Leu-Gly-Leu-Dap(Dnp)-Ala-Arg-NH2 as substrate at 10 uM incubated for 2 hrs prior to testing measured for 15 mins by fluorometric analysis relative to control
T2 sequence (P14780 whole entry): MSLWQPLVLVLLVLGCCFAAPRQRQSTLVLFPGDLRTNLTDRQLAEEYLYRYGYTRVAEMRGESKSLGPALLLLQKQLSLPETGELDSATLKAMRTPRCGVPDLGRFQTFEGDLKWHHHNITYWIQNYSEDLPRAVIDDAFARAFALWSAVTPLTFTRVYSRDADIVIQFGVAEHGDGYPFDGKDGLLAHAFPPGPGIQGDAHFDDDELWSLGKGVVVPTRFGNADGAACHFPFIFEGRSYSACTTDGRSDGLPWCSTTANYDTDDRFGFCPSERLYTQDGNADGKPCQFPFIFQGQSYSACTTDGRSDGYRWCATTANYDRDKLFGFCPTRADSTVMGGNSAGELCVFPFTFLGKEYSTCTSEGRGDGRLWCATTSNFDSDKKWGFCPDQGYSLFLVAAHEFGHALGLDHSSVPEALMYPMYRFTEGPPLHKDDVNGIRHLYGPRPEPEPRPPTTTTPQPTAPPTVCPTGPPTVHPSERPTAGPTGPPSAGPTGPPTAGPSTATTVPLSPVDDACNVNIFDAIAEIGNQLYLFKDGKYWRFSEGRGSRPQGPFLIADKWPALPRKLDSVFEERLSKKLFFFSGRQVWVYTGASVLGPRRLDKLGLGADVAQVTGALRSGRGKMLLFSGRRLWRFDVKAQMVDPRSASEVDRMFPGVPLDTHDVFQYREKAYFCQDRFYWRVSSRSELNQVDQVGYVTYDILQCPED
Outline: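 MMP9 (3 nM) preincubated 2 h with inhibitor. Substrate hydrolysis was then followed for 15 min, ex 328/em 393 nm, in 50 mM HEPES pH 7.5, 150 mM NaCl, 5 mM CaCl2, 0.01% Brij-35 and 1% DMSO. Single-concentration screen gave % inhibition. […] Both were means of three experiments.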

[4] = molecular target: T2, Matrix metalloproteinase-9; experiment: Inhibition of human full length MMP9 using Mca-Pro-Leu-Gly-Leu-Dap(Dnp)-Ala-Arg-NH2 as substrate incubated for 2 hrs prior to testing measured for 15 mins by fluorometric analysis
[5] = molecular target: 72 kDa type IV collagenase (Homo sapiens, UniProt P08253); experiment: Inhibition of human full length MMP2 using Mca-Pro-Leu-Gly-Leu-Dap(Dnp)-Ala-Arg-NH2 as substrate incubated for 2 hrs prior to testing measured for 15 mins by fluorometric analysis
Chain of 72 kDa type IV collagenase (P08253 whole entry): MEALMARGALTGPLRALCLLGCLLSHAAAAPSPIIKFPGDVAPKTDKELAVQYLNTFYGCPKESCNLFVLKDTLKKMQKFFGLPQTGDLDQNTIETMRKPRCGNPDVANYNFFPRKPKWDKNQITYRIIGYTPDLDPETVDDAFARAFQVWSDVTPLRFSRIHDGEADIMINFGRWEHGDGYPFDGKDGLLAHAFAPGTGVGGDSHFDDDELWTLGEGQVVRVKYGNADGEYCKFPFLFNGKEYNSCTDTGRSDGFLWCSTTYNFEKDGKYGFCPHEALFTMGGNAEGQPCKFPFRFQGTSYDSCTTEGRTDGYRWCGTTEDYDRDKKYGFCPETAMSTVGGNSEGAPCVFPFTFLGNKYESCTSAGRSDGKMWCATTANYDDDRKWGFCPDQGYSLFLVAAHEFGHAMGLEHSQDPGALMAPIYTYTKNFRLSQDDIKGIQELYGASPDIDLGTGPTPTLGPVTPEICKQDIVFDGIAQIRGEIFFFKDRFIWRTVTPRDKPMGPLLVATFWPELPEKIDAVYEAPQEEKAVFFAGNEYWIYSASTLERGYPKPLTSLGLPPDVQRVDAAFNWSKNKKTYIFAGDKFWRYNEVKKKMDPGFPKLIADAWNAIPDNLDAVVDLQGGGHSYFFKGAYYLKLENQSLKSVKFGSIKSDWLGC

Compound	inhibition [1]	inhibition [2]	inhibition [3]	IC50 [4]	IC50 [5]
Nc1ccc(Oc2ccc(S(=O)(=O)C[C@H]3CS3)cc2)cc1	inactive	inactive	97.4%		
CC(=O)Nc1ccc(Oc2ccc(S(=O)(=O)C[C@H]3CS3)cc2)cc1	inactive	inactive	96.2%		
CC(=O)Nc1ccc(Oc2ccc([S@@+]([O-])C[C@@H]3CS3)cc2)cc1	inactive	inactive	23.7%		
CC(=O)Nc1ccc(Oc2ccc([S+]([O-])C[C@@H]3CS3)cc2)cc1 (single isomer, unassigned)	inactive	inactive	3.4%		
CC(=O)Nc1ccc(Oc2ccc(S(=O)(=O)C[C@@H]3CS3)cc2)cc1	inactive	inactive	91.1%		
CC(=O)Nc1ccc(Oc2ccc(S(=O)(=O)CC3CS3)cc2)cc1 (racemic)	inactive	inactive	97.2%		
Nc1ccc(Oc2ccc(S(=O)(=O)CC3CS3)cc2)cc1 (racemic)	inactive	inactive	96.7%		
COc1ccc(S(=O)(=O)N(CC(=O)NO)CC(C)C)cc1			100%	5.9 nM	2 nM
CC(=O)Nc1ccc(Oc2ccc([S@@+]([O-])C[C@H]3CS3)cc2)cc1	inactive	inactive	34.4%		
Nc1ccc(Oc2ccc(S(=O)(=O)C[C@@H]3CS3)cc2)cc1	inactive	inactive	98.3%		
CC(=O)Nc1ccc(Oc2ccc([S+]([O-])C[C@H]3CS3)cc2)cc1 (single isomer, unassigned)	inactive	inactive	24.8%		
